Ki and inhibition data for 21 compounds are collected here from ChEMBL document CHEMBL2407035, “Identification of novel chromone based sulfonamides as highly potent and selective inhibitors of alkaline phosphatases” (Eur J Med Chem, 2013).

Assay [1] has as its target T1, Alkaline phosphatase, tissue-nonspecific isozyme (Bos taurus, UniProt P09487).
T1 sequence (P09487 whole entry): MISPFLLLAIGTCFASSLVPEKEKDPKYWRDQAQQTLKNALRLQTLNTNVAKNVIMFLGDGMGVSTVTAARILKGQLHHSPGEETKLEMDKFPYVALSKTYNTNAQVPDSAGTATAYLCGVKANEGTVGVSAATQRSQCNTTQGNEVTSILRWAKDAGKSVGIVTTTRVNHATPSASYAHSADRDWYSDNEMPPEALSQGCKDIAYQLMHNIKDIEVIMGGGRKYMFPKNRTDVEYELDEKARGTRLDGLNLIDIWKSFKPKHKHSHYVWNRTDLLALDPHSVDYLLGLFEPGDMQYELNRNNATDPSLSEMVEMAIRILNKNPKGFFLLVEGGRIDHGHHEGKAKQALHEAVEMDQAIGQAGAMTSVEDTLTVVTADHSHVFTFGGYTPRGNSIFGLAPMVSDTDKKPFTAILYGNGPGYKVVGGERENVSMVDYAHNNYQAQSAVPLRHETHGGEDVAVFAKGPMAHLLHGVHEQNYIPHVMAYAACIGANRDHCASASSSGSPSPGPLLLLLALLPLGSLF
The assay can be described thus: Inhibition of bovine kidney […] alkaline phosphatase using p-NPP as substrate treated 10 mins before substrate addition measured after 30 mins by spectrophotometric assay. The method in brief: (§1)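 Calf intestinal ALP (0.025 U/mL) or TNALP (0.5 U/mL) in 50 mM Tris-HCl, 5 mM MgCl₂, 0.1 mM ZnCl₂, pH 9.5 with compound (1% DMSO final), 10 min. Started with 0.5 mM p-NPP, 30 min at 37 °C, p-nitrophenolate read at 405 nm. Screened at 0.1 mM. Actives (>50%) got 8–10 dilutions, 1 mM to 10 nM, three times in triplicate. IC50 by nonlinear fit, Ki by Cheng–Prusoff.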

Assay [2] deals with Intestinal-type alkaline phosphatase (Bos taurus, UniProt P19111). Description: Inhibition of bovine intestinal alkaline phosphatase using p-NPP as substrate treated 10 mins before substrate addition measured after 30 mins by spectrophotometric assay. In outline:
as §1

The target of assay [3] is 5'-nucleotidase (Homo sapiens) (UniProt P21589). Description: Inhibition of human Ecto-5'-NT expressed in african green monkey COS7 cells using AMP as substrate at 0.1 mM preincubated for 10 mins measured after 10 mins. Conditions: COS-7. It is filed as cell-based. In outline: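 Human ecto-5'-NT from membrane extracts of transfected COS-7 cells (6.94 µg/mL). Preincubated with compound 10 min at 37 °C in 10 mM Hepes, 2 mM MgCl₂, 1 mM CaCl₂, pH 7.4. Started with 500 µM AMP, 10 min at 37 °C, stopped at 99 °C for 20 min. Adenosine quantified by capillary electrophoresis, UV at 260 nm, with <10% substrate conversion.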

A short description of assay [4]: Inhibition of porcine kidney […] alkaline phosphatase using p-NPP as substrate treated 10 mins before substrate addition measured after 30 mins by spectrophotometric assay. Further details: species or system Sus scrofa. In outline:
as §1

The target in assay [5] is Intestinal-type alkaline phosphatase (Bos taurus) (UniProt P19111). Description: Competitive inhibition of bovine intestinal alkaline phosphatase using p-NPP as substrate by Double-reciprocal plot analysis. In outline: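 Calf intestinal ALP kinetics: initial velocities measured with 4-NPP at 0.01-1 mM and inhibitor at 0, 100 and 300 nM. Double-reciprocal plots (1/[S] vs 1/v) were used to assign the inhibition mode. Buffer is 50 mM Tris-HCl, 5 mM MgCl₂, 0.1 mM ZnCl₂, pH 9.5, read at 405 nm.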

Activity calls are given as the source filed them. The rule behind the calls is not given here.

As usually defined, the Ki is the dissociation constant of the complex between target and ligand, obtained from inhibition or displacement. Usually inhibition stands for how much of the control response was suppressed.

Chain of 5'-nucleotidase (Homo sapiens) (P21589 whole entry): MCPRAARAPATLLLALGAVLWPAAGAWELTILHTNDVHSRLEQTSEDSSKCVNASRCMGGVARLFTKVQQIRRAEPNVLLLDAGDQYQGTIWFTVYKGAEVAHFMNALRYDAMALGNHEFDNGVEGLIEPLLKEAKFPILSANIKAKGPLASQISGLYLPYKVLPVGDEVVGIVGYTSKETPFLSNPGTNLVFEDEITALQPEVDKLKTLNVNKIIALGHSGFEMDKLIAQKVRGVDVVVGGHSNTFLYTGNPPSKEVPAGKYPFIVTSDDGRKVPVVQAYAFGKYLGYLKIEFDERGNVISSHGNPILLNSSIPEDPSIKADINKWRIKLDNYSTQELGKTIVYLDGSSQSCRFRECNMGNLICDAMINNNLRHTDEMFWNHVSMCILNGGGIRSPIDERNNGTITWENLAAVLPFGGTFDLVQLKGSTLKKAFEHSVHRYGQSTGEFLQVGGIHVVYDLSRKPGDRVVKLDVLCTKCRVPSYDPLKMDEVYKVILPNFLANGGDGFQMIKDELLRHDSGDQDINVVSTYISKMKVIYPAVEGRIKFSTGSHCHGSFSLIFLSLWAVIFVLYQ
Chain of Intestinal-type alkaline phosphatase (P19111 whole entry): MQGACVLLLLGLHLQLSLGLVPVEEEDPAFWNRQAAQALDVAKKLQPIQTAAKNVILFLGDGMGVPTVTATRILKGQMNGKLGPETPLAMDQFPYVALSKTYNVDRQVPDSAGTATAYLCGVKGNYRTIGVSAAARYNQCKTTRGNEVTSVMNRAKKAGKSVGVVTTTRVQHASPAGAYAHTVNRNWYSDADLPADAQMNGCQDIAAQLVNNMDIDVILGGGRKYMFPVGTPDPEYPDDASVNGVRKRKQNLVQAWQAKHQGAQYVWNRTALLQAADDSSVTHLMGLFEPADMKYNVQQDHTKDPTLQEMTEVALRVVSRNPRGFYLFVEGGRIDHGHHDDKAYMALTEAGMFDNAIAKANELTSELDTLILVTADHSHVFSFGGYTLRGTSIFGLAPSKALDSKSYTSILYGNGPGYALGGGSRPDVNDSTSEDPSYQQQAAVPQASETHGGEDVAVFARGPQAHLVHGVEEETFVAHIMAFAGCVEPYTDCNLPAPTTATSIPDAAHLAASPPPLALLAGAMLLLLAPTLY
Chain of Intestinal-type alkaline phosphatase (Bos taurus) (P19111 20-506 limits assumed): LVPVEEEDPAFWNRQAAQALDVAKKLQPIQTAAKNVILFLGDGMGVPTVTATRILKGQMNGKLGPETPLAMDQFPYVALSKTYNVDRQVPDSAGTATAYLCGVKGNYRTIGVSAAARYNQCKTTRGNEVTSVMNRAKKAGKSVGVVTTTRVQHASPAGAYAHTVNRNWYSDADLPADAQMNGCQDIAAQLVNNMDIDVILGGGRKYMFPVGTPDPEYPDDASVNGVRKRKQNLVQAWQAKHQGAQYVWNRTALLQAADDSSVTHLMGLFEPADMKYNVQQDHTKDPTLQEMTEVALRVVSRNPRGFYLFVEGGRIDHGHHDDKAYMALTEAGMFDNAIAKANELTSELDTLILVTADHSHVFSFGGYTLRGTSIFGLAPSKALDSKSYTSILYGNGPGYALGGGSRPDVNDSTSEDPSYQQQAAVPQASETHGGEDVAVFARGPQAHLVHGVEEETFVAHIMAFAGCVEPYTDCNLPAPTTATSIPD

Regarding `CCOC1Oc2c(Br)cc(Br)cc2C(=O)/C1=C\Nc1cccc(S(N)(=O)=O)c1` (centres undefined), the Ki in assay [1] worked out at 26 µM; in assay [2], 0.8 µM; in assay [4], 67.9 µM. The same compound showed an inhibition in assay [3] of 54%.

Take `CCOC1Oc2ccc(F)cc2C(=O)/C1=C/Nc1ccc(S(=O)(=O)Nc2nnc(C)s2)cc1` (centres undefined): the figures for the Ki in assay [1], in assay [2] and in assay [4] were 21 µM, 0.01 µM and 31.8 µM, respectively. The compound further displayed an inhibition in assay [3] of 0%.

For `CCOC1Oc2ccccc2C(=O)/C1=C/Nc1ccc(S(=O)(=O)Nc2cc(OC)nc(OC)n2)cc1` (centres undefined), the Ki was 23 µM in assay [1], 7.8 µM in assay [2] and 35.4 µM in assay [4]. Further, the inhibition in assay [3] was 0%.

`CCOC1Oc2ccccc2C(=O)/C1=C/Nc1ccc(S(=O)(=O)Nc2nnc(C)s2)cc1` (centres undefined): the values for the Ki in assay [1], in assay [2] and in assay [4] were 0.25 µM, 0.085 µM and 0.079 µM, respectively. For the same compound, the inhibition in assay [3] stood at 26%.

Take `CCOC1Oc2ccccc2C(=O)/C1=C/Nc1ccc(S(=O)(=O)Nc2ccccn2)cc1` (centres undefined): the values for the Ki in assay [1], in assay [2] and in assay [4] were 22 µM, 0.41 µM and 21.2 µM, respectively. The inhibition in assay [3] came out at 0%.

Take `O=c1c(C2Nc3ccccc3S(=O)(=O)N2)coc2ccc(F)cc12` (centres undefined): the Ki in assay [1] worked out at 43 µM; in assay [2] it was 0.78 µM; in assay [4] it was 2.8 µM. In addition, in assay [3], the inhibition was determined as 0%.

As for `CCOC1Oc2c(Br)cc(Br)cc2C(=O)/C1=C\Nc1ccccc1S(N)(=O)=O` (centres undefined), the Ki in assay [1] was found to be 29 µM; in assay [2], 0.2 µM; in assay [4], 11.7 µM. In addition, the inhibition in assay [3] turned out to be 63%.

As to `CCOC1Oc2ccccc2C(=O)/C1=C/Nc1ccc(S(=O)(=O)Nc2ccc(OC)nn2)cc1` (centres undefined), the Ki in assay [1] was found to be 38 µM; in assay [2] it was 7.8 µM; in assay [4], 52.5 µM. The inhibition in assay [3] was 0%.

For the compound `CCOC1Oc2ccc(Br)cc2C(=O)/C1=C/Nc1ccc(S(=O)(=O)Nc2ccccn2)cc1` (centres undefined), the Ki is 74 µM in assay [1], 9.3 µM in assay [2] and 73.6 µM in assay [4]. The inhibition in assay [3] was determined as 0%.

In the case of `CCOC1Oc2ccccc2C(=O)/C1=C\Nc1cccc(S(N)(=O)=O)c1` (centres undefined), the values for the Ki in assay [1], in assay [2] and in assay [4] were 41 µM, 33.5 µM and 41.7 µM, respectively. The same compound yielded an inhibition in assay [3] of 0%.

Turning to `O=c1c(C2Nc3ccccc3S(=O)(=O)N2)coc2ccc(Br)cc12` (centres undefined), in assay [5], the inhibition entry was “Active”. For the same compound, the Ki in assay [1] came out at 0.13 µM; in assay [2], 0.021 µM. The same compound returned an inhibition in assay [3] of 0%.

Consider `CCOC1Oc2ccc(F)cc2C(=O)/C1=C\Nc1ccc(S(N)(=O)=O)cc1` (centres undefined), for which the Ki is 220 µM in assay [1], 1.43 µM in assay [2] and 66.8 µM in assay [4]. The compound also registered an inhibition in assay [3] of 16%.

As for `CCOC1Oc2ccc(CC)cc2C(=O)/C1=C\Nc1ccc(S(N)(=O)=O)cc1` (centres undefined), the Ki is 60 µM in assay [1], 2.6 µM in assay [2] and 68.8 µM in assay [4]. Also, the inhibition in assay [3] is 13%.

As to `CCOC1Oc2ccccc2C(=O)/C1=C\Nc1ccc(S(N)(=O)=O)cc1` (centres undefined), the Ki in assay [1] was found to be 6.8 µM; in assay [2] it was 90.6 µM; in assay [4] it was 10.9 µM. The compound further showed an inhibition in assay [3] of 5.7%.

For the compound `CCOC1Oc2ccc(F)cc2C(=O)/C1=C\Nc1cccc(S(N)(=O)=O)c1` (centres undefined), the results for the Ki in assay [1], in assay [2] and in assay [4] were 18 µM, 17.1 µM and 19.9 µM, respectively. The inhibition in assay [3] was 0%.

As to `CCOC1Oc2ccc(Br)cc2C(=O)/C1=C\Nc1cccc(S(N)(=O)=O)c1` (centres undefined), the Ki in assay [1] came out at 44 µM; in assay [2] it was 8.7 µM; in assay [4], 51.3 µM. In addition, in assay [3], the inhibition amounted to 0%.

Regarding `CCOC1Oc2ccc(CC)cc2C(=O)/C1=C\Nc1ccccc1S(N)(=O)=O` (centres undefined), the Ki was found to be 29 µM in assay [1], 0.4 µM in assay [2] and 18 µM in assay [4]. In assay [3], this compound showed an inhibition of 4%.

For the compound `O=c1c(C2Nc3ccccc3S(=O)(=O)N2)coc2ccccc12` (centres undefined), the Ki in assay [1] amounted to 27 µM; in assay [2], 0.049 µM; in assay [4] it was 21.3 µM. In assay [3], this compound showed an inhibition of 0%.

Regarding `CCOC1Oc2c(Br)cc(Br)cc2C(=O)/C1=C\Nc1ccc(S(N)(=O)=O)cc1` (centres undefined), the Ki in assay [1] is 63 µM; in assay [2], 5.1 µM; in assay [4], 55.3 µM. The compound also displayed an inhibition in assay [3] of 43%.

For the compound `CCOC1Oc2ccc(Br)cc2C(=O)/C1=C\Nc1ccc(S(N)(=O)=O)cc1` (centres undefined), the Ki stood at 48 µM in assay [1], 0.41 µM in assay [2] and 44.6 µM in assay [4]. In assay [3], this compound yielded an inhibition of 52%.

Regarding `CCOC1Oc2ccc(CC)cc2C(=O)/C1=C\Nc1cccc(S(N)(=O)=O)c1` (centres undefined), the Ki in assay [1] is 16.8 µM; in assay [2] it was 2.1 µM; in assay [4], 20.1 µM. Besides, the inhibition in assay [3] is 30%.
